Drawing on ChEMBL document CHEMBL2163200, “Synthesis, biological evaluation, and structure-activity relationships of novel substituted N-phenyl ureidobenzenesulfonate derivatives blocking cell cycle progression in S-phase and inducing DNA double-strand breaks” (J Med Chem, 2012), this text covers Activity, IC50 and TGI for six compounds.

The test system of assay [1] is Jurkat. Nature of the assay: Cell cycle arrest in human Jurkat E6-1 cells assessed as accumulation at G2/M phase at 29 uM after 24 hrs by FACS flow cytometry. The format is functional. The gist of the method: (§1)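 Jurkat E6 cells grown in RPMI 1640 with 10% FBS at 37 °C, 5% CO2. Compounds were serially diluted in medium starting 50% above the M21 IC50. 4.0 × 10^5 cells were exposed for 24 h, then washed and spiked with chicken red blood cells as internal standard. Cells were fixed in ice-cold ethanol, stained with 1 μg/mL DAPI on ice for 1 h, and phase distribution was read by flow cytometry. The control was 0.5% DMSO.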

In assay [2] the test system is Jurkat. Nature of the assay: Cell cycle arrest in human Jurkat E6-1 cells assessed as accumulation at S phase at 29 uM after 24 hrs by FACS flow cytometry. The format is functional. The essentials: (§2)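 Jurkat E6 T-lymphoblasts in RPMI 1640 with 10% FBS, 37 °C, 5% CO2. […] Chicken red blood cells were added as internal standard. Cells were fixed in ice-cold EtOH and stained with 1 μg/mL DAPI on ice for 1 h before flow cytometry of phase distribution. Vehicle control was 0.5% DMSO.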
In general terms: In flow cytometry, cells or beads pass a laser one at a time.

In another assay the test system is HT-29. Nature of the assay: Cytotoxicity against human HT-29 cells after 48 hrs by SRB assay. The assay is classed as functional, cell-based. The note with it: HT-29, 48 h. The essentials:
(§3)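 NCI sulforhodamine B protocol. Cells were grown in high-glucose DMEM with 5% FBS and seeded per well at 4 × 10^3 (HT-29), 3.5 × 10^3 (M21) or 3 × 10^3 (MCF-7), then allowed 24 h to attach. Serial dilutions from 200 μM to 780 nM final were applied in DMSO <0.5% for 48 h. Cells were fixed with cold TCA (10% final) and stained with SRB, with absorbance read at 530–568 nm. Growth inhibition was computed against day-0 plates, giving the 50% inhibitory concentration. At least two experiments in triplicate, CV <10%.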
(In general: In SRB staining, fixed cells bind dye roughly in proportion to their protein.)

Assay [3] deals with Jurkat. Nature of the assay: Cell cycle arrest in human Jurkat E6-1 cells assessed as accumulation at G0/G1 phase at 29 uM after 24 hrs by FACS flow cytometry. The format is functional. The essentials: (§4)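 Jurkat E6 cells cultured in RPMI 1640 with 10% FBS at 37 °C, 5% CO2. Compounds serially diluted in medium, starting 50% above the M21 IC50. 4.0 × 10^5 cells were exposed for 24 h. Cells were washed with PBS, chicken red blood cells added as internal standard, and fixed in ice-cold EtOH. After 1 h on ice in PBS with 1 μg/mL DAPI, phase distribution was read by flow cytometry. DMSO-treated cells served as control.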

In assay [4] the test system is M21. Nature of the assay: Cytotoxicity against human M21 cells after 48 hrs by SRB assay. The format is functional, cell-based. The note with it: M21, 48 h. The essentials: as §3
Assay [5] deals with M21. As to the kind of experiment: Induction of DNA damage response in human M21 cells assessed as phosphorylation of H2AX into gammaH2AX at IC50 after 24 hrs by DAPI staining-based immunofluorescence assay. The assay is classed as functional, cell-based. The essentials:
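M21 cells (1 × 10^5) on fibronectin-coated coverslips, grown 24 h, then exposed to agent for 24 h at 37 °C; 0.5% DMSO control. Fixed with 3.7% formaldehyde and permeabilized with 0.1% saponin/3% BSA. Probed with mouse anti-H2AX pS139 antibody for 2 h at room temperature. Nuclei counterstained with DAPI; nuclear γH2AX foci viewed by epifluorescence microscopy.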

Assay [6] relates to Jurkat. Nature of the assay: Cell cycle arrest in human Jurkat E6-1 cells assessed as accumulation at S phase at 9.3 uM after 24 hrs by FACS flow cytometry. The format is functional. The essentials: as §2
A further assay deals with HT-1080. Nature of the assay: Antitumor activity against human HT1080 cells xenografted in chicken chorioallantoic membrane assessed as inhibition of tumor growth at 30 ug per egg, iv administered on day 11 measured on day 17 by CAM assay. The assay is classed as functional. The gist of the method: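 HT-1080 fibrosarcoma cells (3.5 × 105/egg) were applied onto freshly exposed CAM of fertilized chicken eggs. On day 11, drug from a DMSO stock was diluted in Cremophor EL/99% ethanol/PBS (1/1/14 v/v) and 100 μL was injected into a vein under the CAM. Groups of 10–12 eggs were kept to day 17, embryos were euthanized at 4 °C for ≥4 h, and tumor wet weight was recorded.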
(Xenograft models place foreign cells or tissue in a host animal.)

The next assay concerns MCF7. Nature of the assay: Cytotoxicity against human MCF7 cells after 48 hrs by SRB assay. The note with it: MCF7, 48 h. The format is functional, cell-based. The essentials:
as §3

Assay [7] relates to Jurkat. As to the kind of experiment: Cell cycle arrest in human Jurkat E6-1 cells assessed as accumulation at G2/M phase at 9.3 uM after 24 hrs by FACS flow cytometry. The assay is classed as functional. The essentials:
as §1

Assay [8] relates to Jurkat. As to the kind of experiment: Cell cycle arrest in human Jurkat E6-1 cells assessed as accumulation at G0/G1 phase at 9.3 uM after 24 hrs by FACS flow cytometry. The assay is classed as functional. The gist of the method: as §4
Assay [9] concerns Jurkat. Nature of the assay: Cell cycle arrest in human Jurkat E6-1 cells assessed as accumulation at S phase at 63 uM after 24 hrs by FACS flow cytometry. The assay is classed as functional. The essentials: as §2
The subject of assay [10] is Jurkat. Nature of the assay: Cell cycle arrest in human Jurkat E6-1 cells assessed as accumulation at G2/M phase at 63 uM after 24 hrs by FACS flow cytometry. The format is functional. The essentials: as §1
For assay [11], the system named is Jurkat. Nature of the assay: Cell cycle arrest in human Jurkat E6-1 cells assessed as accumulation at G0/G1 phase at 63 uM after 24 hrs by FACS flow cytometry. The assay is classed as functional. The essentials: as §4
In assay [12] the test system is Jurkat. Nature of the assay: Cell cycle arrest in human Jurkat E6-1 cells assessed as accumulation at G0/G1 phase at 14 uM after 24 hrs by FACS flow cytometry. The format is functional. The essentials:
as §4

The test system of assay [13] is Jurkat. As to the kind of experiment: Cell cycle arrest in human Jurkat E6-1 cells assessed as accumulation at G2/M phase at 14 uM after 24 hrs by FACS flow cytometry. The assay is classed as functional. The gist of the method: as §4
In assay [14] the test system is Jurkat. As to the kind of experiment: Cell cycle arrest in human Jurkat E6-1 cells assessed as accumulation at S phase at 14 uM after 24 hrs by FACS flow cytometry. The format is functional. The essentials:
as §1

In assay [15] the test system is Jurkat. As to the kind of experiment: Cell cycle arrest in human Jurkat E6-1 cells assessed as accumulation at G0/G1 phase at 64 uM after 24 hrs by FACS flow cytometry. The assay is classed as functional. The essentials: as §4
Assay [16] deals with Jurkat. As to the kind of experiment: Cell cycle arrest in human Jurkat E6-1 cells assessed as accumulation at G2/M phase at 64 uM after 24 hrs by FACS flow cytometry. The assay is classed as functional. The gist of the method:
as §1

In assay [17] the test system is Jurkat. As to the kind of experiment: Cell cycle arrest in human Jurkat E6-1 cells assessed as accumulation at S phase at 64 uM after 24 hrs by FACS flow cytometry. The format is functional. The gist of the method:
as §2

The subject of assay [18] is Jurkat. As to the kind of experiment: Cell cycle arrest in human Jurkat E6-1 cells assessed as accumulation at G2/M phase at 24 uM after 24 hrs by FACS flow cytometry. The format is functional. The gist of the method: as §1
In assay [19] the test system is Jurkat. As to the kind of experiment: Cell cycle arrest in human Jurkat E6-1 cells assessed as accumulation at S phase at 24 uM after 24 hrs by FACS flow cytometry. The assay is classed as functional. The essentials:
as §1

Assay [20] has as its system Jurkat. As to the kind of experiment: Cell cycle arrest in human Jurkat E6-1 cells assessed as accumulation at G0/G1 phase at 24 uM after 24 hrs by FACS flow cytometry. The format is functional. The gist of the method: as §4

Active and inactive are the calls of the source. The rule behind the calls is not given here.

What is called IC50 is the concentration that inhibits the measured activity by half. For `CCCc1ccccc1NS(=O)(=O)c1ccc(NC(=O)NCCCl)cc1`, the Activity in the assay with Jurkat [1] worked out at 28%; with Jurkat [2], 44%; with Jurkat [3] it was 28%. Besides, the IC50 with HT-29 came to 21 µM; with M21 [4], 29 µM.

One may read the TGI as how far tumour growth fell short of that in controls. Turning to `CCc1ccccc1OS(=O)(=O)c1ccc(NC(=O)NCCCl)cc1`, the outcome in the assay with M21 [5] was Active. The Activity was found to be 77% with Jurkat [6], 17% with Jurkat [7] and 6% in the assay on Jurkat [8]. Also, the TGI in the assay on HT-1080 worked out at 49%. Also, the IC50 in the assay on MCF7 amounted to 19 µM; with HT-29, 17 µM; in the assay on M21 [4] it was 13 µM.

For the compound `Cc1ccccc1NS(=O)(=O)c1cccc(NC(=O)NCCCl)c1`, the Activity was determined as 45% with Jurkat [9], 14% in the assay on Jurkat [10] and 41% in the assay on Jurkat [11]. Also, the IC50 turned out to be 86 µM in the assay with MCF7, 71 µM in the assay on HT-29 and 91 µM in the assay on M21 [4].

As to `CCCc1ccccc1OS(=O)(=O)c1cccc(NC(=O)NCCCCl)c1`, the Activity is on record as 52% with Jurkat [12], 9% with Jurkat [13] and 39% in the assay with Jurkat [14]. For the same compound, the values for the IC50 in the assay with MCF7, in the assay with HT-29 and in the assay on M21 [4] were 14 µM, 14 µM and 15 µM, respectively.

With `CCc1ccccc1NS(=O)(=O)c1cccc(NC(=O)NCCCl)c1`, the Activity was determined as 46% in the assay with Jurkat [15], 12% with Jurkat [16] and 42% in the assay on Jurkat [17]. Besides, the results for the IC50 in the assay on MCF7, in the assay on HT-29 and in the assay with M21 [4] were 46 µM, 48 µM and 65 µM, respectively.

`Cc1ccccc1OS(=O)(=O)c1cccc(NC(=O)NCCCl)c1`: the Activity with Jurkat [18] came out at 11%; in the assay on Jurkat [19] it was 44%; with Jurkat [20], 45%. In addition, the IC50 turned out to be 33 µM in the assay with HT-29 and 40 µM in the assay on M21 [4].
